Measurements published in ChEMBL document CHEMBL3098105, “7,7'-Diazaindirubin--a small molecule inhibitor of casein kinase 2 in vitro and in cells” (Bioorg Med Chem, 2014).

How the values were obtained:
[1] = target: Serine/threonine-protein kinase PAK 6 (Homo sapiens) (UniProt Q9NQU5); assay: Inhibition of human PAK6 assessed as residual activity at 1 uM relative to control
[2] = target: Testis-specific serine/threonine-protein kinase 1 (Homo sapiens) (UniProt Q9BXA7); assay: Inhibition of human TSSK1 assessed as residual activity at 1 uM relative to control
[3] = target: Protein kinase C eta type (Homo sapiens) (UniProt P24723); assay: Inhibition of human PKCeta assessed as residual activity at 1 uM relative to control
[4] = target: MAP kinase-activated protein kinase 2 (Homo sapiens) (UniProt P49137); assay: Inhibition of human MAPKAP-K2 assessed as residual activity at 1 uM relative to control
[5] = target: Proto-oncogene tyrosine-protein kinase Src (Homo sapiens) (UniProt P12931); assay: Inhibition of human cSRC assessed as residual activity at 1 uM relative to control
[6] = target: Glycogen synthase kinase-3 beta (Homo sapiens) (UniProt P49841); assay: Inhibition of GSK3-beta (unknown origin) assessed as residual activity at 10 uM relative to control
[7] = target: Platelet-derived growth factor receptor alpha (Homo sapiens) (UniProt P16234); assay: Inhibition of human PDGFRalpha assessed as residual activity at 1 uM relative to control
[8] = target: PAS domain-containing serine/threonine-protein kinase (Homo sapiens) (UniProt Q96RG2); assay: Inhibition of human PASK assessed as residual activity at 1 uM relative to control
[9] = target: Serine/threonine-protein kinase D2 (Homo sapiens) (UniProt Q9BZL6); assay: Inhibition of human PKD2 assessed as residual activity at 1 uM relative to control
[10] = target: Proto-oncogene tyrosine-protein kinase receptor Ret (Homo sapiens) (UniProt P07949); assay: Inhibition of RET (unknown origin) assessed as residual activity at 1 uM relative to control
[11] = target: Tyrosine-protein kinase TXK (Homo sapiens) (UniProt P42681); assay: Inhibition of human Txk assessed as residual activity at 1 uM relative to control
[12] = target: Receptor tyrosine-protein kinase erbB-4 (Homo sapiens) (UniProt Q15303); assay: Inhibition of human ErbB4 assessed as residual activity at 1 uM relative to control
[13] = target: cAMP-dependent protein kinase catalytic subunit PRKX (Homo sapiens) (UniProt P51817); assay: Inhibition of human PrKX assessed as residual activity at 1 uM relative to control
PC-3 = assay: Antiproliferative activity against human PC3 cells after 3 days by sulforhodamine B assay; assay type: functional; settings: PC-3, 72 h
Summary of the method: (§1)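 Tested in the NCI 60 cell line panel. GI50 is the concentration giving 50% inhibition of cell growth, and values are the mean of two series of tests.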

[14] = target: Serine/threonine-protein kinase MARK1 (Homo sapiens) (UniProt Q9P0L2); assay: Inhibition of human MARK1 assessed as residual activity at 1 uM relative to control
DU-145 = assay: Antiproliferative activity against human DU145 cells after 3 days by sulforhodamine B assay; assay type: functional; settings: DU-145, 72 h; summary of the method: as §1
[15] = target: Mitogen-activated protein kinase 1 (Homo sapiens) (UniProt P28482); assay: Inhibition of human MAPK2 assessed as residual activity at 1 uM relative to control
[16] = target: Hepatocyte growth factor receptor (Homo sapiens) (UniProt P08581); assay: Inhibition of human Met assessed as residual activity at 1 uM relative to control
[17] = target: Tyrosine-protein kinase JAK2 (Homo sapiens) (UniProt O60674); assay: Inhibition of JAK2 (unknown origin) assessed as residual activity at 10 uM relative to control
[18] = target: Serine/threonine-protein kinase Sgk1 (Homo sapiens) (UniProt O00141); assay: Inhibition of human SGK assessed as residual activity at 1 uM relative to control
[19] = target: Dual specificity tyrosine-phosphorylation-regulated kinase 2 (Homo sapiens) (UniProt Q92630); assay: Inhibition of human DYRK2 assessed as residual activity at 1 uM relative to control
SF-295 = assay: Antiproliferative activity against human SF295 cells after 3 days by sulforhodamine B assay; assay type: functional; settings: SF-295, 72 h; summary of the method: as §1
[20] = target: CDK2/Cyclin A2 (Homo sapiens) (UniProt P24941+P20248); assay: Inhibition of CDK2/CycA (unknown origin) assessed as residual activity at 10 uM relative to control; assay type: protein-complex assay
Homo sapiens = species on record: Homo sapiens; assay: Inhibition of S6K (unknown origin) assessed as residual activity at 1 uM relative to control
NCI-H23 = assay: Antiproliferative activity against human NCI-H23 cells after 3 days by sulforhodamine B assay; assay type: functional; settings: NCI-H23, 72 h; summary of the method: as §1
[21] = target: Fibroblast growth factor receptor 1 (Homo sapiens) (UniProt P11362); assay: Inhibition of FGF-R1 (unknown origin) assessed as residual activity at 1 uM relative to control
[22] = target: Ribosomal protein S6 kinase alpha-5 (Homo sapiens) (UniProt O75582); assay: Inhibition of human MSK1 assessed as residual activity at 1 uM relative to control
[23] = target: Ephrin type-A receptor 5 (Homo sapiens) (UniProt P54756); assay: Inhibition of human EphA5 assessed as residual activity at 1 uM relative to control
MCF7 [24] = assay: Cell cycle arrest in human MCF7 cells assessed as accumulation at sub-G1 phase at 0.5 uM after 24 hrs using propidium iodide staining by FACS analysis (reference value: 0.17%); assay type: functional
[25] = target: Dual specificity mitogen-activated protein kinase kinase 6 (Homo sapiens) (UniProt P52564); assay: Inhibition of human MKK6 assessed as residual activity at 1 uM relative to control
MCF7 [26] = assay: Cell cycle arrest in human MCF7 cells assessed as accumulation at sub-G1 phase at 0.25 uM after 24 hrs using propidium iodide staining by FACS analysis (reference value: 0.17%); assay type: functional
MCF7 [27] = assay: Cell cycle arrest in human MCF7 cells assessed as accumulation at G1 phase at 0.25 uM after 24 hrs using propidium iodide staining by FACS analysis (reference value: 57.74%); assay type: functional
[28] = target: Epidermal growth factor receptor (Homo sapiens) (UniProt P00533); assay: Inhibition of EGF-R (unknown origin) assessed as residual activity at 1 uM relative to control
[29] = target: Ephrin type-A receptor 7 (Homo sapiens) (UniProt Q15375); assay: Inhibition of human EphA7 assessed as residual activity at 1 uM relative to control
[30] = target: Protein kinase C beta type (Homo sapiens) (UniProt P05771); assay: Inhibition of human PKCbeta1 assessed as residual activity at 1 uM relative to control
[31] = target: G protein-coupled receptor kinase 5 (Homo sapiens) (UniProt P34947); assay: Inhibition of human GRK5 assessed as residual activity at 1 uM relative to control
[32] = target: Serine/threonine-protein kinase Sgk3 (Homo sapiens) (UniProt Q96BR1); assay: Inhibition of human SGK3 assessed as residual activity at 1 uM relative to control
[33] = Antiproliferative activity against human EKVX cells after 3 days by sulforhodamine B assay; assay type: functional; settings: 72 h; summary of the method: as §1

Chain of Ephrin type-A receptor 5 (Homo sapiens) (P54756 whole entry): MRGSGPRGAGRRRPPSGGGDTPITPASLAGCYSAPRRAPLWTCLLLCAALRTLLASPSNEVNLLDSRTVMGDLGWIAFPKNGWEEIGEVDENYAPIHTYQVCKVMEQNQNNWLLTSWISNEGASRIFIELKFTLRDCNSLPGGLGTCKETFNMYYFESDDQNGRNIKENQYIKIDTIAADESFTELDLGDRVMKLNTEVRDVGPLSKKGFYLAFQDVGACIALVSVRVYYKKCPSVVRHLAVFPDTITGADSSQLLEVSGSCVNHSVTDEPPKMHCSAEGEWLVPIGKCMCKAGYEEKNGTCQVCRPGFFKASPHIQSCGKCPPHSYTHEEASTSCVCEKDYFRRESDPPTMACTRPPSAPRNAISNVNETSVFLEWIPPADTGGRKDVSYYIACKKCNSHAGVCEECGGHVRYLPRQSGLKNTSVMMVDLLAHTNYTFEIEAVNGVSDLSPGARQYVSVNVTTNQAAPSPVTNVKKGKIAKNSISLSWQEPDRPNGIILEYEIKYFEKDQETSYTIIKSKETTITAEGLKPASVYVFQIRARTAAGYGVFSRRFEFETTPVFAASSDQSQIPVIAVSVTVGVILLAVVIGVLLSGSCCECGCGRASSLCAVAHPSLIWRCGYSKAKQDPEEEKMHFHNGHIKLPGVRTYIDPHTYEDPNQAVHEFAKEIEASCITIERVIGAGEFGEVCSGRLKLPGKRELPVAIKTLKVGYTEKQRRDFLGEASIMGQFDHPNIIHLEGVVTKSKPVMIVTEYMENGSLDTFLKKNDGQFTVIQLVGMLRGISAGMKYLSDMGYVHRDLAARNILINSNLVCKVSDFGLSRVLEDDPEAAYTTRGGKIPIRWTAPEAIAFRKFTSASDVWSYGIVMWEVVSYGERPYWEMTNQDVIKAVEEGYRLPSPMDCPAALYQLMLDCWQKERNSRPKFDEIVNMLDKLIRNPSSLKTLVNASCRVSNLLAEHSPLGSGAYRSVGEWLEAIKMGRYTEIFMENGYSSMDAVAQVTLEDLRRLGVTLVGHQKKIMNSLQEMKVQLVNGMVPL
Chain of Dual specificity mitogen-activated protein kinase kinase 6 (Homo sapiens) (P52564 whole entry): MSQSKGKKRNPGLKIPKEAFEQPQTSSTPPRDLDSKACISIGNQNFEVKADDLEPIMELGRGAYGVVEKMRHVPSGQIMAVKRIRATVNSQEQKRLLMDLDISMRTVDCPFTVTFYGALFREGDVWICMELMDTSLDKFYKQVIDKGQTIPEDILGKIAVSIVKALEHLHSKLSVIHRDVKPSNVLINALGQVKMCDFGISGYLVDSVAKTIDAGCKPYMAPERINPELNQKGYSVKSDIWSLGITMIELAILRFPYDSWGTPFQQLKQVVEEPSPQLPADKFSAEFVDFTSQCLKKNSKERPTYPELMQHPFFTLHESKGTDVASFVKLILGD
Chain of Serine/threonine-protein kinase PAK 6 (Homo sapiens) (Q9NQU5 whole entry, looked up): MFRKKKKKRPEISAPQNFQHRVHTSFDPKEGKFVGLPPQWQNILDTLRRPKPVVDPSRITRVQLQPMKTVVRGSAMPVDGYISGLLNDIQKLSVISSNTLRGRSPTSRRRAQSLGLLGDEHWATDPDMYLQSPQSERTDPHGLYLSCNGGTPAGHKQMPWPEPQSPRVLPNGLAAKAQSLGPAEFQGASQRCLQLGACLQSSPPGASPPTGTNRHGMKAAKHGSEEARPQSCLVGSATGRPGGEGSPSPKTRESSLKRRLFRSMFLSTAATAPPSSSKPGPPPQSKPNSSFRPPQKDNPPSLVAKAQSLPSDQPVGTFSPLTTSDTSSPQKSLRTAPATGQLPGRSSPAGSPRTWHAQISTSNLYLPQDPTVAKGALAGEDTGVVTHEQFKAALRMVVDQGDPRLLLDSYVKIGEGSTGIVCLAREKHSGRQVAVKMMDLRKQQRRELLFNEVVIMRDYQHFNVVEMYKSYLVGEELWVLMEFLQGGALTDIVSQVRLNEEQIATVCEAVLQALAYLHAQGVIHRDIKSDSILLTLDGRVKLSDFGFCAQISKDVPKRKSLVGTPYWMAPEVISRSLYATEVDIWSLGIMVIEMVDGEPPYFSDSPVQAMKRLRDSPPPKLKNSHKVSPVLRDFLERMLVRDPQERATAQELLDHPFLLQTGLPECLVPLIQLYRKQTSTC
Chain of Receptor tyrosine-protein kinase erbB-4 (Homo sapiens) (Q15303 whole entry): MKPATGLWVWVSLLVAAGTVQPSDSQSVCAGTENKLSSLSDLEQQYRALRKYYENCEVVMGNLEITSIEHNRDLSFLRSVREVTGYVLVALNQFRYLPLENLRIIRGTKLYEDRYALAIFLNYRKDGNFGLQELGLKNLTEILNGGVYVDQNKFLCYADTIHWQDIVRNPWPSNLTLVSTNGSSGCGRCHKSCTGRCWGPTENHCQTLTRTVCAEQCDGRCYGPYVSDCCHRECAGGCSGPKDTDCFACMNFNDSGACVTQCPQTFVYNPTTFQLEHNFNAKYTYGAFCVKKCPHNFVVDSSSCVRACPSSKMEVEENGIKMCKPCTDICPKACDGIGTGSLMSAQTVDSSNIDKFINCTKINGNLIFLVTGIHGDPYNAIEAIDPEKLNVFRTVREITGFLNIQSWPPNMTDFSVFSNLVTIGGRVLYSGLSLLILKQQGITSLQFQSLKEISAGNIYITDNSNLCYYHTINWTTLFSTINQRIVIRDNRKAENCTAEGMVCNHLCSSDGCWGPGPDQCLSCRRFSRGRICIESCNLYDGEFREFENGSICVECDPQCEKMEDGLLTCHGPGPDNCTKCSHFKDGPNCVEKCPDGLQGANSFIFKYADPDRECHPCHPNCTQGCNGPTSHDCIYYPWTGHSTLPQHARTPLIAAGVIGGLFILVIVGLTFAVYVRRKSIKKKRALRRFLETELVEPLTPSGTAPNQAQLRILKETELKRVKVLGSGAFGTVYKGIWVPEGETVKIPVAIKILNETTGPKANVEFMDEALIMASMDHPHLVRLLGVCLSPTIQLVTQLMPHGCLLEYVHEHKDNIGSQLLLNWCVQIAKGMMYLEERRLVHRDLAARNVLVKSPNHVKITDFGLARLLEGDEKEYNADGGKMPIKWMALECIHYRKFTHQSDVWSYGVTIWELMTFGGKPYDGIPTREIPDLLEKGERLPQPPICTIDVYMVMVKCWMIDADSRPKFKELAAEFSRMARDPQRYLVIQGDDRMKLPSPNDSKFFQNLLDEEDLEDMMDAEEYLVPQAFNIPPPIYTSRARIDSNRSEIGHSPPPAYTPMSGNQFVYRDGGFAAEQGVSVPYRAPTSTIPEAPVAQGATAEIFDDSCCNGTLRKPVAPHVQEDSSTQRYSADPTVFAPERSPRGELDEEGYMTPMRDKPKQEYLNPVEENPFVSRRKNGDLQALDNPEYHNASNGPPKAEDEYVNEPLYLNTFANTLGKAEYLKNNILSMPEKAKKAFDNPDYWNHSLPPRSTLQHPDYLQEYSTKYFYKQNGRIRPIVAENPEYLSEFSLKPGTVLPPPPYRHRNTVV
Chain of Protein kinase C eta type (Homo sapiens) (P24723 whole entry): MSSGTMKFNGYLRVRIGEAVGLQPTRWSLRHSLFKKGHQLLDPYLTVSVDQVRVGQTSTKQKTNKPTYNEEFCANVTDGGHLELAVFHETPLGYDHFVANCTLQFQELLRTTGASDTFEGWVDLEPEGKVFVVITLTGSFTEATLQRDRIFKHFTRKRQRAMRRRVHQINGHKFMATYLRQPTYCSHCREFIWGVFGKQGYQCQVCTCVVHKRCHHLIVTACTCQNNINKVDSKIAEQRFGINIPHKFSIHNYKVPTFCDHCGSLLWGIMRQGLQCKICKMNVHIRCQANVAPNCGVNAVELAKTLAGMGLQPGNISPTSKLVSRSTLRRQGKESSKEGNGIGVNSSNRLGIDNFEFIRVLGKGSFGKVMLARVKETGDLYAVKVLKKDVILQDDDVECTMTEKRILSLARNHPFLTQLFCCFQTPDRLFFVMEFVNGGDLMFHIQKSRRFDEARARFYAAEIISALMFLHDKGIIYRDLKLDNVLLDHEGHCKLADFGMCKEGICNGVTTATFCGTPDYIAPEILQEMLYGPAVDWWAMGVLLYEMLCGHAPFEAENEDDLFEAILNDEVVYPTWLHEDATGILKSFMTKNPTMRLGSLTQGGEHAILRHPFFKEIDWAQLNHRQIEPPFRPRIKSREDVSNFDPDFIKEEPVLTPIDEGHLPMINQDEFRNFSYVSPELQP
Chain of G protein-coupled receptor kinase 5 (Homo sapiens) (P34947 whole entry, looked up): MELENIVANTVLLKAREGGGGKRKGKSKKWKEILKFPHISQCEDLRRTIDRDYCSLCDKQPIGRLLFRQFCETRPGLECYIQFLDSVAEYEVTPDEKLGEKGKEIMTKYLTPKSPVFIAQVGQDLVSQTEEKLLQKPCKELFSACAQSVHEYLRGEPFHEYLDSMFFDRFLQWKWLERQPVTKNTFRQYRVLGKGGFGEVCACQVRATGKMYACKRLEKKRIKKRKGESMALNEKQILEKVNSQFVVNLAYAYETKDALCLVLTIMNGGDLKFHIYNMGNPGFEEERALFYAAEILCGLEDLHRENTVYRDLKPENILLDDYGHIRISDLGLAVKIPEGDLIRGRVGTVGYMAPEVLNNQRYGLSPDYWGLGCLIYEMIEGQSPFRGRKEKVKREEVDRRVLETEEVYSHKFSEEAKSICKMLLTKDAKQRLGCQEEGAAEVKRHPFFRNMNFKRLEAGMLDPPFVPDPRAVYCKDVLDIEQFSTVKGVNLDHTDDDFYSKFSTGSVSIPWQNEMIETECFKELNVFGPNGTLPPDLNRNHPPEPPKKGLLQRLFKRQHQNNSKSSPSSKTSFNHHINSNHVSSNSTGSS
Chain of MAP kinase-activated protein kinase 2 (Homo sapiens) (P49137 whole entry, looked up): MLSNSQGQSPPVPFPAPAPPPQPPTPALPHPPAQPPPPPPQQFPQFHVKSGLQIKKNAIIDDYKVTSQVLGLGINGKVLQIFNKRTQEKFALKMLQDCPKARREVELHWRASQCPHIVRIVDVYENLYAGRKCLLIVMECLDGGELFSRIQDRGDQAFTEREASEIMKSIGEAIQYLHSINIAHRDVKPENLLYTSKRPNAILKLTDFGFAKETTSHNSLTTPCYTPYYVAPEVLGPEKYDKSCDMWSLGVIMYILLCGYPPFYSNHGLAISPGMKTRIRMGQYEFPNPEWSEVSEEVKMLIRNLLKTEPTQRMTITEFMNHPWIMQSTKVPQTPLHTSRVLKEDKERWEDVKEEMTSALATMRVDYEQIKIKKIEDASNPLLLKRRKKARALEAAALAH

- Activity [1]: 51%
- Activity [2]: 85%
- Activity [3]: 98%
- Activity [4]: 67%
- Activity [5]: 63%
- Activity [6]: 92%
- Activity [7]: 96%
- Activity [8]: 132%
- Activity [9]: 100%
- Activity [10]: 97%
- Activity [11]: 126%
- Activity [12]: 121%
- Activity [13]: 103%
- GI50 (PC-3): 2020 nM
- Activity [14]: 107%
- GI50 (DU-145): 474 nM
- Activity [15]: 104%
- Activity [16]: 77%
- Activity [17]: 92%
- Activity [18]: 88%
- Activity [19]: 107%
- Activity [20]: 106%
- Activity (Homo sapiens): 109%
- GI50 (NCI-H23): 376 nM
- Activity [21]: 85%
- Activity [22]: 93%
- Activity [23]: 125%
- Activity [25]: 87%
- Activity [28]: 89%
- Activity [29]: 105%
- Activity [30]: 105%
- Activity [31]: 99%
- Activity [32]: 113%
SMILES: O=C1Nc2ncccc2/C1=C1/Nc2ncccc2C1=O
- GI50 (SF-295): 257 nM
- Activity (MCF7 [24]): 0.37%
- Activity (MCF7 [26]): 0.17%
- Activity (MCF7 [27]): 58.28%
- GI50 [33]: 1270 nM
